The values that follow come from ChEMBL document CHEMBL1148646, “6-N,N-dimethylamino-2,3-naphthalimide: a new environment-sensitive fluorescent probe in delta- and mu-selective opioid peptides” (J Med Chem, 2006).

In test [1] the target is Delta-type opioid receptor (Mus musculus) (UniProt P32300). In words: (§1) Functional bioactivity against delta opioid receptor in mouse vas deferens. The format is tissue-based. A digest of the protocol: (§2)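 MVD strips field-stimulated with supramaximal bipolar rectangular pulses. Agonist read-out is inhibition of the electrically evoked twitch, referenced to deltorphin C, with IC50 taken from dose-response curves. For antagonism, compound is added 5 min before deltorphin C, and pA2 comes from Schild plot of the rightward curve shift. At least six experiments on fresh tissue; mean ± SE.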
Delta-type opioid receptor (Mus musculus), sequence (P32300 whole entry): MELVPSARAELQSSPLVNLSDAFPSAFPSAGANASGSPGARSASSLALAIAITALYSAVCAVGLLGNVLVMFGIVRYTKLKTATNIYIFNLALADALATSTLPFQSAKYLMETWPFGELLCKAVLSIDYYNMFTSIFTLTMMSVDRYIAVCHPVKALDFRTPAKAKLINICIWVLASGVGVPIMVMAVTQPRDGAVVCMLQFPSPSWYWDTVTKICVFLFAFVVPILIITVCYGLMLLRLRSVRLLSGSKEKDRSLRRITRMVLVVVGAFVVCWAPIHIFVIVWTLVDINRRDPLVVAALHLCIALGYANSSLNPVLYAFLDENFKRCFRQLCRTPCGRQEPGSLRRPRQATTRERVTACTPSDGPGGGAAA

The target of test [2] is Delta-type opioid receptor (Rattus norvegicus, UniProt P33533). The test can be described thus: Displacement of [3H]deltorphin C from rat delta opioid receptor in brain P2 synaptosomes. The format is subcellular. A digest of the protocol: (§3)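 Rat brain synaptosome (P2) membranes, preincubated to remove endogenous opioid peptides, stored at -80 °C in buffered 20% glycerol. Five to eight ligand concentrations, each in duplicate, with independent repeats on different synaptosome preparations. Bound radioligand collected on glass fiber filters soaked in 0.1% polyethylenimine and washed thrice in ice-cold buffered BSA. Ki by Cheng-Prusoff; mean ± SE.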
Delta-type opioid receptor (Rattus norvegicus, UniProt P33533), sequence (P33533 whole entry): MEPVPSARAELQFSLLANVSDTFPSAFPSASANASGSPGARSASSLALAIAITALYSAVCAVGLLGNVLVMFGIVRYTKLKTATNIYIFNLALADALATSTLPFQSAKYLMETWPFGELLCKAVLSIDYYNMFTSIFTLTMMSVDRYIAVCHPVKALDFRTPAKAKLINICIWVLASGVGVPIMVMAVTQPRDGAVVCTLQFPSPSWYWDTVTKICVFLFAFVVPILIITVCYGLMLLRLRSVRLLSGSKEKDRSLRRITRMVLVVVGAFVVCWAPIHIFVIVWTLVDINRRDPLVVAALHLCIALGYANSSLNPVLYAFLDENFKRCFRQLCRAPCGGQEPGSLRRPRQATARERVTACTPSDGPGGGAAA

Test [3] addresses Mu-type opioid receptor (Rattus norvegicus, UniProt P33535). In words: Displacement of [3H]DAMGO from rat mu opioid receptor in brain P2 synaptosomes. The format is subcellular. A digest of the protocol: as §3
The target of test [4] is Delta-type opioid receptor (Mus musculus, UniProt P32300). The test is described as §1. The format is tissue-based. Put shortly:
as §2

Test [5] has as its target Mu-type opioid receptor (Cavia porcellus, UniProt P97266). In words: Functional bioactivity against mu opioid receptor in guinea-pig ileum. The format is tissue-based. Put shortly:
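Myenteric plexus-longitudinal muscle from male guinea pig ileum, field-stimulated with supramaximal bipolar rectangular pulses. Agonist read-out is inhibition of the electrically evoked twitch, referenced to dermorphin, with IC50 taken from dose-response curves. For antagonism, compound is added 5 min before dermorphin, and pA2 comes from Schild plot. At least six experiments on fresh tissue; mean ± SE.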

Test [6] concerns the target Opioid receptors; mu & delta (Rattus norvegicus) (UniProt P33533+P33535). The test can be described thus: Selectivity for rat delta opioid receptor over mu opioid receptor. It is filed as protein assay.

Residues, ends and D or L forms follow the SMILES beside them.

Mu-type opioid receptor (Cavia porcellus, UniProt P97266), sequence (P97266 whole entry): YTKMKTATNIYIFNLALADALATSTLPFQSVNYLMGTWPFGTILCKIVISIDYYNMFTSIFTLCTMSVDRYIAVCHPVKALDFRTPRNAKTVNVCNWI
Delta-type opioid receptor (Mus musculus, UniProt P32300), sequence (P32300 whole entry): as the sequence (P32300 whole entry) above
Mu-type opioid receptor (Rattus norvegicus, UniProt P33535), sequence (P33535 whole entry): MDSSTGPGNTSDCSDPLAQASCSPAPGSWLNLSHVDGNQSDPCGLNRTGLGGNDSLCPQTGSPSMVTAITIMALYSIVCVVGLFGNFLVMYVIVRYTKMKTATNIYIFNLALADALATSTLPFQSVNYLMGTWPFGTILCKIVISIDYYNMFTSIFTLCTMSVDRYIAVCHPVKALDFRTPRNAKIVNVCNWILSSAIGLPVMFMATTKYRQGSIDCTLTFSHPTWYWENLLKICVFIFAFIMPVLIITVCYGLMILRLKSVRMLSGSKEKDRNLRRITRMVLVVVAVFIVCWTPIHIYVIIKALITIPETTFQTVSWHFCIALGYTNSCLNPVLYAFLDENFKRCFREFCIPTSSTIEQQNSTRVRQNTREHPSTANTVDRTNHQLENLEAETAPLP
Opioid receptors; mu & delta (Rattus norvegicus), sequence (P33533 whole entry, looked up): as the sequence (P33533 whole entry) above
Opioid receptors; mu & delta (Rattus norvegicus), sequence (P33535 whole entry, looked up): as the sequence (P33535 whole entry) above

On to `CN(C)c1ccc2cc3c(cc2c1)C(=O)N(CC(NC(=O)CCCCCNC(=O)[C@H](Cc1ccccc1)NC(=O)[C@H](Cc1ccccc1)NC(=O)[C@@H]1CCCN1C(=O)[C@@H](N)Cc1ccc(O)cc1)C(N)=O)C3=O` (some centres not stated) (HELM PEPTIDE1{Y.P.F.F.[O=C(CCCCCN[*:1])[*:2]].[CN(C)c1ccc2cc3c(cc2c1)C(=O)N(CC(N[*:1])C(=O)[*:2])C3=O].[am]}$$$$V2.0), for which the max activation in test [1] was found to be 29%. Also, the Activity result in test [1] (filed as partial agonist) was “Partial agonist”.

`N[C@@H](Cc1ccc(O)cc1)C(=O)N1CCC[C@H]1C(=O)N[C@@H](Cc1ccccc1)C(=O)N[C@@H](Cc1ccccc1)C(=O)NCCCCC/N=C(S)/N=C1/C=CC(=C2c3ccc(O)cc3Oc3cc(O)ccc32)C(C(=O)O)=C1`: the Ki turned out to be 668 nM in test [2] and 252 nM in test [3]. This compound displayed a max activation in test [1] of 20%. The Activity result in test [1] (filed as partial agonist) was “Partial agonist”. The half-inhibitory concentration (IC50) in test [4] was determined as 200 nM; in test [5], 120 nM.

On to `CN(C)c1ccc2cc3c(cc2c1)C(=O)N(C[C@H](NC(=O)CCCCCNC(=O)[C@H](Cc1ccccc1)NC(=O)[C@H](Cc1ccccc1)NC(=O)[C@@H]1CCCN1C(=O)[C@@H](N)Cc1ccc(O)cc1)C(N)=O)C3=O` (HELM PEPTIDE1{Y.P.F.F.[O=C(CCCCCN[*:1])[*:2]].[CN(C)c1ccc2cc3c(cc2c1)C(=O)N(C[C@H](N[*:1])C(=O)[*:2])C3=O].[am]}$$$$V2.0), for which the inhibition constant Ki was found to be 5940 nM in test [2] and 244 nM in test [3]. Besides, the values for the half-inhibitory concentration (IC50) in test [4] and in test [5] were 300 nM and 253 nM, respectively.

For `Cc1cc(O)cc(C)c1C[C@H](N)C(=O)N1Cc2ccccc2C[C@H]1C(=O)N[C@@H](CCC(=O)O)C(=O)NCCCCCC(=O)N[C@@H](CN1C(=O)c2cc3ccc(N(C)C)cc3cc2C1=O)C(N)=O`, the Ki in test [2] was 0.158 nM; in test [3], 41.3 nM. Inhibition in test [5] was half-maximal at 244 nM (IC50).

Turning to `Cc1cc(O)cc(C)c1C[C@H](N)C(=O)N1Cc2ccccc2C[C@H]1C(=O)N[C@@H](CCC(=O)O)C(=O)N[C@@H](CN1C(=O)c2cc3ccc(N(C)C)cc3cc2C1=O)C(N)=O` (HELM PEPTIDE1{[Cc1cc(O)cc(C)c1C[C@H](N)C(=O)[*:2]].[Tic].E.[CN(C)c1ccc2cc3c(cc2c1)C(=O)N(C[C@H](N[*:1])C(=O)[*:2])C3=O].[am]}$$$$V2.0), the values for the inhibitory constant (Ki) in test [2] and in test [3] were 7.8 nM and 7880 nM, respectively. This compound also registered a half-inhibitory concentration (IC50) in test [5] of 100 nM.

In the case of `CN(C)c1ccc2cc3c(cc2c1)C(=O)N(C[C@H](NC(=O)[C@@H]1CCCN1C(=O)[C@@H](N)Cc1ccc(O)cc1)C(=O)N[C@@H](Cc1ccccc1)C(N)=O)C3=O`, the Ki was determined as 839 nM in test [2] and 3420 nM in test [3]. Besides, the IC50 worked out at 500 nM in test [4] and 389 nM in test [5].

For the compound `Cc1cc(O)cc(C)c1C[C@H](N)C(=O)N1Cc2ccccc2CC1C(=O)N[C@@H](CCC(=O)O)C(=O)NCCCCCC(=O)NC(CN1C(=O)c2cc3ccc(N(C)C)cc3cc2C1=O)C(N)=O` (some centres not stated), the Ratio Ki in test [6] was determined as 261. Also, the Activity entry in test [1] (filed as antagonist) is “Antagonist”.

With `CN(C)c1ccc2cc3c(cc2c1)C(=O)N(CC(NC(=O)[C@@H]1CCCN1C(=O)[C@@H](N)Cc1ccc(O)cc1)C(=O)N[C@@H](Cc1ccccc1)C(N)=O)C3=O` (some centres not stated), in test [6], the Ratio Ki came out at 4.1. In test [1], this compound gave a max activation of 22%. For the same compound, the Activity entry in test [1] (filed as partial agonist) is “Partial agonist”.
